Results from BindingDB's records for doi:10.1021/acs.jmedchem.6b01066 (University of Copenhagen, 2016).

Target: T1, Excitatory amino acid transporter 3 (Homo sapiens, UniProt P43005)
T1 sequence (P43005 whole entry): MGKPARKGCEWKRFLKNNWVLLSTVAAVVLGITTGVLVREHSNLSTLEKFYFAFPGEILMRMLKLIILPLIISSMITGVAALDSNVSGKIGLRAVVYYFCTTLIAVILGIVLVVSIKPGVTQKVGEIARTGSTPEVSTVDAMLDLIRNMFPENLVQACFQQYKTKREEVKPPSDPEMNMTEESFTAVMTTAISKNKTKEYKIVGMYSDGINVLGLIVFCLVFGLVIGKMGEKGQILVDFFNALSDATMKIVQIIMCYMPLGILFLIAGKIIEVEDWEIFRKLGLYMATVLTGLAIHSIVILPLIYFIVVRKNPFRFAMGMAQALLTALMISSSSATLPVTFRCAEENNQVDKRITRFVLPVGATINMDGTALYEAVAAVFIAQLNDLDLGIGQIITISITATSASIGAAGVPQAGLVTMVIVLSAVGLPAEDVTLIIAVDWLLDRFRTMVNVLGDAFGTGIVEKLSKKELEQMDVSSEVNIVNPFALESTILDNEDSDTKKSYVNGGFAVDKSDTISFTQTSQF
Experiment: Inhibition of [3H]-D-Asp uptake at human EAAT3 expressed in HEK293 cells measured after 3 mins by TopCount method
Outline: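 Stably transfected EAAT1-, EAAT2- or EAAT3-HEK293 lines grown in high-glucose GlutaMAX DMEM with 5% dialyzed FBS, penicillin/streptomycin and […]. Cells were seeded and reached confluence in 16−24 h, then washed in uptake buffer (HBSS, 20 mM HEPES, 1 mM CaCl₂, 1 mM MgCl₂, pH 7.4). Uptake ran 3 min at room temperature with 100 nM [³H]-D-aspartate plus test compound at varied concentrations. Two ice-cold washes, then scintillation counting. IC₅₀ from concentration−inhibition curves, n = 3−5.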

N[C@H](C(=O)O)C(NC(=O)Oc1ccccc1)C(=O)O (stereo partly specified)
IC50: 316 µM
